Most compounds without a hit are left out; they make up all but 1.9% or so of the library.
TbMetRS inhib: blocks T. brucei methionyl-tRNA synthetase activity; purified T. brucei MetRS, ATP depletion, Kinase-Glo luminescence; inhibition, % at 11.9 µM; hit rate 0.4% among 360,000; AID 624268;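 active means inhibition above a per-plate cutoff of the control wells' mean inhibition plus 3 SD, cut at about 5.5% in these data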
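Material – parasite MetRS enzyme · Medium – HEPES-MgCl2-KCl buffer plus DTT, spermine, BSA, pyrophosphatase · Reagent – ATP, methionine and E. coli bulk tRNA substrates · Times – 15 min enzyme-compound preincubation, 2 h reaction, 10 min detection, 25 °C · Measured by – luminescence of leftover ATP · Evaluation – percent inhibition relative to median high and low control wells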
HGIII-sPLA2 inh: Inhibits HGIII-sPLA2 liposome hydrolysis, primary screen | QFRET BODIPY PC-A2 liposome hydrolysis, fluorescence | inhibition, % at 12.2 µM | hit rate 0.56% among 370,000;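 active means inhibition above mean plus 3 SD of compounds lying within the high and low control bounds, cut at about 19% in these data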
Target sequence (Q9NZ20 whole entry, looked up): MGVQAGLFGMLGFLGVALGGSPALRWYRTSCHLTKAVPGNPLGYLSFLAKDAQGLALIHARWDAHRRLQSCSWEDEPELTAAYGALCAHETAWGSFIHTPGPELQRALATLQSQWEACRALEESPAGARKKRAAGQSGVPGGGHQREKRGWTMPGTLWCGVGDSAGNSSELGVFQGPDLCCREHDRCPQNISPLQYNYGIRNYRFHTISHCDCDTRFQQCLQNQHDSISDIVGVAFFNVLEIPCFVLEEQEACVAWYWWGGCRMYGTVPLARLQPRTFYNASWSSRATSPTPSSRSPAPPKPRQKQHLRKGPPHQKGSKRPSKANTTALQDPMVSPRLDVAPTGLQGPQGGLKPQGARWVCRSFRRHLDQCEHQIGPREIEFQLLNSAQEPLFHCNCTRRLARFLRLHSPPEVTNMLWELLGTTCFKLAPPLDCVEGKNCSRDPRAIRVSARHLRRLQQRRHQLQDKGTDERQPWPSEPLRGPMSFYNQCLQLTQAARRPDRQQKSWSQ
PLC-beta3 inh: blocks human PLC-beta3 enzyme activity; Purified PLC-beta3, fluorogenic substrate, fluorescence; Q01970; inhibition, % at 12.2 µM; hit rate 0.18% among 370,000
PLC-gamma1 inh: PLC-gamma1 (human) inhibition, primary screen. inhibition, % at 12.2 µM. P19174. purified PLC-gamma1, fluorogenic substrate, fluorescence. hit rate 0.84% among 370,000; in the data active means inhibition above about 9.5%
PLCg1 ctr: inhibits human PLC-gamma1 in PLC-beta3 counter-screen | shares compounds with PLC-gamma1 inh | inhibition, % at 12.3 µM | hit rate 3.1% among 3,300 | purified PLC-gamma1, fluorogenic substrate, fluorescence | AID 743258; in the data active means inhibition above about 9.5%
PLCbeta3 conf: confirmation of human PLC-beta3 inhibitors; shares compounds with PLC-gamma1 inh; purified PLC-beta3, fluorogenic substrate fluorescence; inhibition, % at 12.3 µM; hit rate 1% among 3,300; AID 743261
Hits are given with their value; n = inactive; x = no result shown. Unless noted, no stated cut-off is given here; in the data, active means inhibition above about 11%; inactive means the rest.

SMILES	TbMetRS inhib	HGIII-sPLA2 inh	PLC-beta3 inh	PLC-gamma1 inh	PLCg1 ctr	PLCbeta3 conf
CC(C)(C)C(=O)CSc1nccc(=O)[nH]1	n	n	n	10.5	n	n
CC1CCCCC1NC(=O)c1cccc(NC2=NC3CS(=O)(=O)CC3S2)c1 (stereo not given)	n	n	n	10.0	n	n
COc1ccc(S[C@]2(C(=O)N3CCOCC3)CC(=O)N(c3ccc(OC)cc3)[C@@H]2c2ccc(OC)cc2)cc1	x	n	n	9.7	n	n
O=C(NC1CCCN(Cc2ccc(Cl)cc2)C1)c1ccnc(Cl)c1 (stereo not given)	n	n	n	11.1	n	n
O=c1[nH]c(Nc2ccccn2)cc2ccccc12	n	n	n	n	x	x
CCCC1CCC2(CCC(=O)N2CCSc2ccccc2)CC1 (stereo not given)	x	n	n	n	x	x
COCOc1cccc(CN2CCC2(C)C(=O)Nc2ccc(C)cc2)c1 (stereo not given)	n	n	n	13	n	n
Cc1cc(C(=O)CSc2n[nH]c(-c3ccccc3F)n2)c(C)n1Cc1cccs1	n	n	n	10.4	n	n
O=C(NCCN1C(=O)CSC1=O)C1CC(=O)N(c2ccccc2)C1 (stereo not given)	n	n	n	10.2	n	n
Cn1c(SCC(=O)NNC(=O)c2ccccc2O)nnc1-c1ccccc1	n	n	n	n	x	x
O=C(CCNC(=O)c1ccccc1Cl)Nc1ccc2c(c1)OCO2	n	n	n	11	n	n
CC(C)Oc1ccc(C(=O)Nc2ccc(NC(=O)c3ccco3)c(Cl)c2)cc1	n	n	15.0	n	n	n
CCCCN(C)C(=O)c1cn(C(C)c2ccccc2)nn1 (stereo not given)	x	n	n	n	x	x
COc1ccc(CN2C(=O)CN=C2Nc2cccc(C)c2C)cc1	n	n	n	9.8	n	n
CCOC(=O)c1cnn(CCOC(=O)c2cccs2)c1NC(=O)c1cccs1	n	n	n	n	x	x
COc1ccc(CN=C2NC(=O)CC(C(=O)Nc3cc(C)cc(C)c3)S2)cc1 (stereo not given)	n	n	16.7	n	n	n
COc1ccc(/C=C2/CN(Cc3ccc(OC)cc3OC)C3=N[C@H](c4ccccc4)CC(=O)N32)cc1	x	n	n	n	x	x
CCCC12CN3CC(C)(CN(C1)C3c1ccc([N+](=O)[O-])o1)C2=O (stereo not given)	n	n	n	n	x	x
Cc1ccc(S(=O)(=O)N2CCC(C(=O)N3Cc4ccccc4C3)CC2)cc1	n	n	n	10	n	n
CC(C(=O)O)N1C(=O)/C(=C/C=C/c2ccco2)SC1=S (stereo not given)	n	n	n	36.8	20.1	n
COc1nc(OC)nc(N2CCC(C(=O)N(C)Cc3ccco3)CC2)n1	x	n	n	n	x	x
COc1ccc(CCNC(=O)/C=C/C(=O)O)cc1	n	n	n	n	x	x
C[C@H](CO)N1C[C@H](C)[C@@H](CN(C)C(=O)c2ccccc2)OCc2cn(nn2)CCCC1=O	n	n	11.1	n	n	n
COc1ccc(CNCCC(c2ccc(OC(C)C)cc2)c2ccccc2OC)cc1 (stereo not given)	n	n	n	n	x	x
O=C(NCCc1c[nH]c2ccccc12)OCc1cn(-c2cccc(Cl)c2)nn1	x	n	n	n	x	x
SMILES	TbMetRS inhib	HGIII-sPLA2 inh	PLC-beta3 inh	PLC-gamma1 inh	PLCg1 ctr	PLCbeta3 conf
O=C(c1ccc(NC2=NC3CS(=O)(=O)CC3S2)cc1)N1CCN(Cc2ccccc2)CC1 (stereo not given)	n	n	n	9.8	n	n
Cc1ccc(CN(C)C(=O)CN2C(=O)NC(c3ccccc3)(c3ccccc3)C2=O)c(C)c1	n	n	n	10.8	n	n
C[C@H](NC(=O)c1ccc(Br)cc1)C(=O)NCc1ccc(S(N)(=O)=O)cc1	n	n	n	9.6	n	n
COC(=O)[C@]12C[C@H](CC(=O)NCCCCc3ccccc3)C(=O)N(Cc3ccccc3)C1=C[C@H](C1CCCC1)O[C@@H]2C	x	n	n	n	x	x
CCc1c(Cc2ccccc2)ncn1CCc1ccccc1OC	x	n	n	n	x	x
CCN1CCCCC(NC(=O)Cc2ccccc2)C1=O (stereo not given)	x	n	n	n	x	x
CCOc1ccc(N2CC(C(=O)Nc3cccc(S(=O)(=O)N4CCCCC4)c3)CC2=O)cc1 (stereo not given)	n	n	n	11	n	n
CCCNC(=O)c1ccc2c(c1)nc(C)n2-c1cccc(C)c1	n	n	n	12.6	n	n
Cc1ccnc(NC(=O)c2ccc(Cl)c(NC(=O)C(C)Oc3ccccc3)c2)c1 (stereo not given)	n	n	n	9.9	n	n
CC(C)(C)C1CCC(OCC(O)CN2CCN(Cc3ccccc3)CC2)CC1 (stereo not given)	n	n	n	n	x	x
C=CCN1C(=O)[C@@H](CC(=O)NCCC(C)C)[C@]2(C(=O)OC)CCCCC=C12	x	n	n	n	x	x
CC(=O)c1cc(-c2cccc(CO)c2)c(=O)n2c1CCC2	x	n	n	n	x	x
CN1C(=O)[C@@]2(O[C@H]3C=CC=CN3C3=C2C(=O)CCC3)c2cc([N+](=O)[O-])ccc21	x	n	n	n	x	x
O=C(NCc1ccco1)O[C@H]1CC[C@@]23CCCN2C(=O)CCC[C@H]3C1	x	n	n	n	x	x
COc1cccc(-n2c(C)nnc2SCC#N)c1	n	n	13	12	n	n
Cc1ccc(-n2ncc(C(=O)Nc3ccc(Cl)cc3)c2C2CCNCC2)cc1C	n	n	n	9.6	n	n
COc1ccc(C(CC(=O)c2ccccc2)CC(=O)c2ccccc2)cc1	n	n	n	13	n	n
COc1ccc2ccccc2c1C=NNC(=O)c1cc(-c2ccc(C)cc2)n[nH]1	x	n	n	n	x	x
CCOC(=O)c1sc(NC(=O)CCCCl)nc1C	n	n	n	9.8	n	n
COc1ccc(NC(=O)NNC(=O)CCC(=O)Nc2ccccc2Cl)cc1	n	n	n	n	x	x
O=C(Nn1cnnc1)C1Cc2ccccc2CN1S(=O)(=O)c1ccc(F)cc1 (stereo not given)	n	n	n	10.4	n	n
CC(C)C[C@@H]1COc2cc(NCCO)ccc2S(=O)(=O)N1	x	n	n	n	x	x
NC1=NC(=O)/C(=C/c2cccs2)S1	n	n	n	14.7	n	n
COCc1[nH]nc2c1C(c1ccc(F)cc1)N(Cc1ccccc1)C2=O (stereo not given)	x	n	n	n	x	x
CCN1/C(=C2\OC(=S)N(C)C2=O)C=Cc2ccccc21	n	n	n	n	x	x
SMILES	TbMetRS inhib	HGIII-sPLA2 inh	PLC-beta3 inh	PLC-gamma1 inh	PLCg1 ctr	PLCbeta3 conf
O=C1COc2ccc(C(=O)CSc3nnc(Cc4ccccc4)o3)cc2N1	n	n	n	n	x	x
O=C(CSc1cccc[n+]1[O-])Nc1cc([N+](=O)[O-])ccc1Cl	n	n	n	n	x	x
CNS(=O)(=O)c1cc(Cl)ccc1Sc1ccccc1C(=O)O	n	n	n	n	x	x
COc1ccc(CNC(=O)C2(CC3CC(c4ccccc4)=NO3)CCN(C(=O)C3(C)CC3)CC2)cc1 (stereo not given)	n	n	n	10.8	n	n
Cc1onc(-c2ccccc2Cl)c1C(=O)N1CCOC12CCCCC2	n	n	10.9	n	n	n
O=C(Nc1ccc(Br)cc1)C1CCCN1S(=O)(=O)c1cccs1 (stereo not given)	n	n	n	9.8	n	n
Cc1[nH]n(-c2ccccc2)c(=O)c1C(C[N+](=O)[O-])c1ccccc1Cl (stereo not given)	n	n	n	n	x	x
COC(=O)CCC(C)C1CCC2C3CCC4CC(O)CCC4(C)C3=CC(=O)C12C (stereo not given)	n	n	11.1	n	n	n

High-throughput results as filed in PubChem.
